The term Kd denotes the equilibrium constant for the complex coming apart. Read a high Kd as a looser complex.

Assay [1] addresses T1, 4EHP used for ITC, wild type (human, UniProt O60573 1-245).
T1 sequence: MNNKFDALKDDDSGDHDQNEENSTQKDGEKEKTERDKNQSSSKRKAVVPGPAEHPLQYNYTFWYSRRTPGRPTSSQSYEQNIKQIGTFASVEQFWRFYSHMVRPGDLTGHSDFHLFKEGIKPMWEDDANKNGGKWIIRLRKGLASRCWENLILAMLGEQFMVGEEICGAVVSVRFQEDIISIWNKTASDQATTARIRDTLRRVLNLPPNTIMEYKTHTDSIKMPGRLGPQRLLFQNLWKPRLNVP
Put plainly: ITC. For orientation: In ITC the heat of successive injections is recorded.

In the next assay the target is T2, 4EHP S99N used for ITC (human, UniProt O60573 1-245, S99N).
T2 sequence: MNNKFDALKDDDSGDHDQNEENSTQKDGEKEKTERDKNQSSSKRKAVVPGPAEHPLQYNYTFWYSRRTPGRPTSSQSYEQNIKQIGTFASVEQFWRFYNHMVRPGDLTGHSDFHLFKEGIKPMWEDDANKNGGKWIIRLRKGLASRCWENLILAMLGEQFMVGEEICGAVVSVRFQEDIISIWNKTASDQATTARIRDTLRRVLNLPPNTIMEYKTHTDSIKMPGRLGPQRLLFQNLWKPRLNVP
Kind of assay: ITC.

Assay [2] has as its target T3, 4EHP-His6 (residues A52–F234), RE-LL mutant, of the competition assays (human, UniProt O60573 52-234, R103L | E149L).
T3 sequence: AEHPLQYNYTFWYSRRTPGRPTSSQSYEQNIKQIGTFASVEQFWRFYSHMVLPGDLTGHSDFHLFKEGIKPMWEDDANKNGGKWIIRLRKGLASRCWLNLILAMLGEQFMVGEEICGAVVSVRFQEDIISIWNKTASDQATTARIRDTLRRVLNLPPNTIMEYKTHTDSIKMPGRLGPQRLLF
Put plainly: pull-down.

In the next assay the test system is 4EHP. Kind of assay: Pull-down / coimmunoprecipitation with 4EHP in HEK293T cell lysates. The conditions noted are these: HEK293T cells, GFP-tagged protein and V5-SBP-4EHP, Western blot. Format: binding, human. The essentials: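 Streptavidin-bead pull-down from RNase A-treated HEK293T lysates of cells expressing V5-SBP-tagged 4EHP or eIF4E (wild type or mutants). Co-bound endogenous GYF2, 4E-T and 4E-BP1 were probed; for 4EHP, co-expressed GFP-4E-BP1 was also probed, with V5-SBP-MBP as negative control. Inputs and bound fractions were analysed by Western blot with anti-V5, anti-GFP, anti-GYF2 and other antibodies, using ECL detection.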
(In general: A western blot detects proteins with antibodies after separation by electrophoresis.)

In another assay the test system is endogenous GYF2. Kind of assay: Pull-down of GYF2 by tagged 4EHP in HEK293T cells. The conditions noted are these: Western blot. It is filed as binding, human. The method, boiled down: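 Streptavidin pull-downs used HEK293T lysates containing RNase A and expressed V5-SBP-4EHP, wild type or mutants. V5-SBP-MBP was the negative control. Inputs (1–1.5%) and bound fractions (up to 30% for GYF2) were analysed by Western blot with anti-V5 and anti-GYF2 antibodies, using ECL detection.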

Take TRIIYDRKFLMECRNSPVTKTPPRDLPTIPGVTS [4E-BP1 peptide, ITC]: the Kd in assay [1] was determined as 55 nM; with 4EHP S99N used for ITC, 4 nM.

As to TRIIYDRKFLMECRNSPVTKTPPRDLPTIPGVTS (domain or fragment) [4E-BP1 peptide (residues T50–S83) with C-terminal GB1 tag, of the competition assays], the binding result in assay [2] was “binds”. KYKLADYRYGREEMLALFLKDNKIPSDLLDKEFLPILQ [GYF2 C+L+NC peptide, ITC]: the Kd in assay [1] was found to be 14 nM.

B1: GYF1 A2+3*: GYF1 E86A, N95F; auxiliary site 2 mutant (listed as A2*) (protein, UniProt O75420 1-1035, looked up, variant E86A N95F)
GRB10-interacting GYF protein …: MAAETLNFGPEWLRALSGGGSVASPPPSPAMPKYKLADYRYGREEMLALYVKENKVPEELQDKEFAAVLQDEPLQPLALEPLTEEAQRNFSLSVFSVAVLRLMGKGAGPPLAGTSRGRGSTRSRGRGRGDSCFYQRSIEEGDGAFGRSPREIQRSQSWDDRGERRFEKSARRDGARCGFEEGGAGPRKEHARSDSENWRSLREEQEEEEEGSWRLGAGPRRDGDRWRSASPDGGPRSAGWREHGERRRKFEFDLRGDRGGCGEEEGRGGGGSSHLRRCRAPEGFEEDKDGLPEWCLDDEDEEMGTFDASGAFLPLKKGPKEPIPEEQELDFQGLEEEEEPSEGLEEEGPEAGGKELTPLPPQEEKSSSPSPLPTLGPLWGTNGDGDETAEKEPPAAEDDIRGIQLSPGVGSSAGPPGDLEDDEGLKHLQQEAEKLVASLQDSSLEEEQFTAAMQTQGLRHSAAATALPLSHGAARKWFYKDPQGEIQGPFTTQEMAEWFQAGYFSMSLLVKRGCDEGFQPLGEVIKMWGRVPFAPGPSPPPLLGNMDQERLKKQQELAAAALYQQLQHQQFLQLVSSRQLPQCALREKAALGDLTPPPPPPPQQQQQQLTAFLQQLQALKPPRGGDQNLLPTMSRSLSVPDSGRLWDVHTSASSQSGGEASLWDIPINSSTQGPILEQLQLQHKFQERREVELRAKREEEERKRREEKRRQQQQEEQKRRQEEEELFRRKHVRQQELLLKLLQQQQAVPVPPAPSSPPPLWAGLAKQGLSMKTLLELQLEGERQLHKQPPPREPARAQAPNHRVQLGGLGTAPLNQWVSEAGPLWGGPDKSGGGSSGLGLWEDTPKSGGSLVRGLGLKNSRSSPSLSDSYSHLSGRPIRKKTEEEEKLLKLLQGIPRPQDGFTQWCEQMLHTLSATGSLDVPMAVAILKEVESPYDVHDYIRSCLGDTLEAKEFAKQFLERRAKQKASQQRQQQQEAWLSSASLQTAFQANHSTKLGPGEGSKAKRRALMLHSDPSILGYSLHGSSGEIESVDDY
In the case of B1, in the assay with 4EHP, the “interaction with 4EHP in cells, overexpressed binding partner” value is “did not affect binding to overexpressed 4EHP in human cells”.

B2: 4EHP S99N: 4EHP S99N; dorsal surface mutant (protein, UniProt O60573 1-245, looked up, variant S99N)
Eukaryotic translation …: MNNKFDALKDDDSGDHDQNEENSTQKDGEKEKTERDKNQSSSKRKAVVPGPAEHPLQYNYTFWYSRRTPGRPTSSQSYEQNIKQIGTFASVEQFWRFYNHMVRPGDLTGHSDFHLFKEGIKPMWEDDANKNGGKWIIRLRKGLASRCWENLILAMLGEQFMVGEEICGAVVSVRFQEDIISIWNKTASDQATTARIRDTLRRVLNLPPNTIMEYKTHTDSIKMPGRLGPQRLLFQNLWKPRLNVP
Consider B2, for which the “binding to endogenous GYF2” value in the assay with endogenous GYF2 is on record as “Binding of GYF2 was not affected by the S99N mutation”.

B3: 4EHP cap: 4EHP W124A; cap-binding pocket mutant (protein, UniProt O60573 1-245, looked up, variant W124A)
Eukaryotic translation …: MNNKFDALKDDDSGDHDQNEENSTQKDGEKEKTERDKNQSSSKRKAVVPGPAEHPLQYNYTFWYSRRTPGRPTSSQSYEQNIKQIGTFASVEQFWRFYSHMVRPGDLTGHSDFHLFKEGIKPMAEDDANKNGGKWIIRLRKGLASRCWENLILAMLGEQFMVGEEICGAVVSVRFQEDIISIWNKTASDQATTARIRDTLRRVLNLPPNTIMEYKTHTDSIKMPGRLGPQRLLFQNLWKPRLNVP
Take B3: the “binding to endogenous GYF2” value with endogenous GYF2 is reported as “still binds to GYF1/2”.

(Values after paper PMC5538437 (Genes & Development, 2017).)
